Assay results from ChEMBL document CHEMBL1152451 (J Med Chem, 2009).

How the values were obtained:
Assay type in all cases: ADME, organism-based
[1] = Drug level in spontaneously hypersensitive rat at 300 mg/kg, po qd for 8 days measured after 4 hrs post dose; set-up: dose 300 mg/kg, route oral; conditions: spontaneously hypersensitive rat (SHR), in vivo, read-out: Drug uptake
[2] = Drug level in spontaneously hypersensitive rat at 300 mg/kg, po qd for 8 days measured after 24 hrs post dose; set-up: dose 300 mg/kg, route oral; conditions: spontaneously hypersensitive rat (SHR), in vivo, read-out: Drug uptake
Rattus norvegicus [3] = assay: Increase in endogenous 14,15-EET/DHET ratio in spontaneously hypersensitive rat kidney at 300 mg/kg, po for 8 days by LC/MS/MS analysis; set-up: dose 300 mg/kg, route oral; conditions: in vivo, 192 h
Summary of the method: (§1)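 SHRs given daily oral doses, with kidneys analysed for endogenous epoxide/diol ratios and for 20-HETE. A parallel PK group of SHRs was sampled on the eighth day of dosing at 4 and 24 h postdose.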

Rattus norvegicus [4] = assay: Increase in endogenous 20-HETE level in spontaneously hypersensitive rat kidney at 300 mg/kg, po for 8 days by LC/MS/MS analysis; set-up: dose 300 mg/kg, route oral; conditions: in vivo, 192 h; summary of the method: as §1
[5] = Bioavailability in spontaneously hypersensitive rat at 1 mg/kg, iv and 2 mg/kg, po; conditions: spontaneously hypersensitive rat (SHR), in vivo
[6] = Clearance in spontaneously hypersensitive rat at 1 mg/kg, iv and 2 mg/kg, po; conditions: spontaneously hypersensitive rat (SHR), in vivo
[7] = Volume of distribution at steady state in spontaneously hypersensitive rat at 1 mg/kg, iv and 2 mg/kg, po; conditions: spontaneously hypersensitive rat (SHR), in vivo, read-out: Vdss
[8] = Half life in spontaneously hypersensitive rat at 1 mg/kg, iv and 2 mg/kg, po; conditions: spontaneously hypersensitive rat (SHR), in vivo

concentration at 4 h [1] [µM] | concentration at 24 h [2] [µM] | fold change (FC) (Rattus norvegicus [3]) | fold change (FC) (Rattus norvegicus [4]) | bioavailability [5] [%] | clearance [6] [mL/min/kg] | Vd [7] [L/kg] | half-life [8] [h] | SMILES
35 | 20 | 2 | 2.5 | – | – | – | – | O=C(N[C@@H]1C[C@H]1c1ccccc1)N1CCC(c2nc(-c3ccccn3)no2)CC1
– | – | – | – | 77 | 29 | 2.7 | 1.4 | O=C(NC1CC1c1ccccc1)N1CCC(c2nc(-c3ccccn3)no2)CC1 (stereo in doubt; 2d)
